# This is a sample that favours compounds with a hit; in the whole collection about 5.1% have one here.
# NF-kB neuron act: activators of NF-kB expression in neurons, primary screen, cell-based, HTS. human neuronal cells, NF-kB reporter expression; hits give high values. fold change at 12.5 µM. hit rate 1.6% among 190,000. AID 1239, 2008; in the data active = fold change above about 3.3
# STAT1 activator: STAT1 signaling activators, primary screen, cell-based, HTS, luciferase reporter; NIH 3T3 STAT1-luciferase reporter, IFN-gamma, luminescence; 100% = IFN-gamma alone, no compound; activation (% of control), % at 5.5 µM; hit rate 2.6% among 200,000;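 active = activation above the screen-wide mean activation plus 3 SD, cut at about 130% in these data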;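 also: raw ratio to IFN-gamma control signal so 100% means no change and 0% no light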
# STAT3 activator: IL-6 driven STAT3 reporter potentiators, primary screen, U3A cells, luciferase, luminescence, MLSCN library | hit rate 0.91% among 190,000 | IL-6 STAT3-luciferase reporter; 100% = signal with IL-6 EC80 alone | activation (% of control), % at 5.6 µM;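 active = activation above the screen-wide mean of compound activation plus 3 SD, cut at about 130% in these data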;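 also: 0% = background luminescence of wells with medium and substrate only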
#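 Material: STAT3-luciferase reporter U3A cells; Probe or stimulus: IL-6 (33 ng/mL); Incubation: compound pre-incubation 1 h before IL-6, then 6 h stimulation at 37 °C; Technique: luminescence from STAT3-driven luciferase reporter; Evaluation: % activation versus median of IL-6-stimulated wells; Controls: IL-6-only high control.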
# STAT1 inh: STAT1 signaling inhibitors, primary screen, cell-based, HTS, luciferase reporter. inhibition, % at 5.5 µM. hit rate 0.35% among 200,000. NIH 3T3 STAT1-luciferase reporter, IFN-gamma, luminescence;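 active = inhibition above a set limit, the mean inhibition across all tested compounds plus 3 SD, cut at about 34% in these data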;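 also: 0% = IFN-gamma with DMSO and 100% = IFN-gamma with 300 µM nifuroxazide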
# STAT3 blocker: IL-6 driven STAT3 reporter inhibitors, primary screen, U3A cells, luciferase, luminescence, MLSCN library. IL-6 STAT3-luciferase reporter; host cell line lacks STAT1. inhibition, % at 5.5 µM. hit rate 0.89% among 190,000. AID 862, 2007;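 active = inhibition above the mean inhibition across all screened compounds plus 3 SD, cut at about 44% in these data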;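 also: 0% = DMSO only wells and 100% = 100 µM nifuroxazide control wells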
# APP 5'UTR act: activators of APP 5'UTR luciferase reporter, primary screen, SH-SY5Y cells; SH-SY5Y APP 5'UTR luciferase reporter, luminescence; zero percent = DMSO vehicle wells; activation, % at 2 µM; hit rate 1% among 190,000;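 active = activation above a set limit, based on mean plus 3 SD of controls, cut at about 140% in these data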
# Numbers without * were called inactive; · = no result given.
SMILES,NF-kB neuron act,STAT1 activator,STAT3 activator,STAT1 inh,STAT3 blocker,APP 5'UTR act
O=C1C(c2ccncc2)=C(O)c2ccccc21,3.5*,101,81,-1,27,160*
CC1CCC/C(=C\Nc2ccc3c(c2)OCO3)C1=O (stereo not drawn),1,133*,117,-36,-15,0
Nc1ccc(/C=C/C(=O)c2cccs2)cc1,5.9*,122,99,-26,4,143*
Cn1cccc1/C=N/NC(=O)c1sc2ccccc2c1Cl,1.4,131*,96,-34,12,13
COC(=O)c1ccc(/C=C/c2ccc3cccc(OC(C)=O)c3n2)cc1,3.7*,101,78,-1,29,120
COc1ccc(C(=O)NCCSc2ccccc2)cc1OC,2,134*,118,-39,-15,46
COc1ccc(/C=C/C(=O)N2CCN(S(=O)(=O)c3ccccc3)CC2)cc1OC,0.89,138*,97,-43,9,7
CC(C)c1ccc(-n2nc3ccc(N)cc3n2)cc1,4.9*,84,83,17,22,117
COc1ccc(/C(C)=N/Nc2ccc(F)cc2F)c(O)c1,1.2,133*,92,-37,17,32
COc1ccc(/C=C(/C#N)c2cccnc2)cc1OC,0.81,104,100,-4,2,23
Cc1snc2sc(C(=O)c3ccc(Br)cc3)c(N)c12,1.3,135*,99,-38,8,3
CS(=O)(=O)c1ccc(C(=O)N2CCN(Cc3ccccc3)CC2)cc1,1.1,105,99,-5,7,12
CC1(C)CC(=O)C2=C(C1)N1C(=C(C#N)C2c2ccc(Cl)cc2)N=C(N)c2ccccc21 (stereo not drawn),0.49,105,129,-6,-34,1
CCOc1ccc(OCC)c(NC(=O)CCCN2C(=O)c3cccnc3C2=O)c1,0.92,104,100,-4,4,0
C=CCNC(=O)c1cc(Cl)ccc1[N+](=O)[O-],1.1,104,95,-5,9,-3
Cc1ccc(-c2csc(NC(=O)/C=C/c3ccco3)c2C(=O)O)cc1,1.7,138*,98,-41,11,63
Cc1ccc2oc(-c3cccc(NC(=O)/C=C/c4cccc([N+](=O)[O-])c4)c3C)nc2c1,0.95,136*,100,-40,6,90
Cc1nc2cc(NC(=O)Nc3cccc4ccccc34)ccc2n1C,2.3,145*,87,-51,20,110
CCCc1cc2c(=O)c(-c3ccccn3)coc2cc1OC,3.9*,136*,98,-39,7,16
Cc1ccc(-n2c(-c3ccc(Br)cc3)c[n+]3c2CCc2ccc4cccnc4c2-3)cc1,1.5,65,42,39*,75*,-3
CCN(CC)C(=O)C1CCCN(Cc2ccc(OC)c(C)c2C)C1 (stereo not drawn),0.94,99,96,2,11,-20
COC(=O)c1[nH]c2ccc(C)cc2c1NC(=O)CN1CCN(Cc2ccccc2)CC1,0.52,103,99,-3,5,2
O=C(Nc1ccccc1Cl)c1cccc(COc2cc(Cl)ccc2Cl)c1,1.6,129*,111,-32,-12,24
CC1CCN(c2nc3ccc(C(=O)N4CCN(Cc5ccccc5)CC4)cc3s2)CC1,1.4,130*,98,-33,11,59
Cc1csc(NC(=O)C2CCCO2)n1 (stereo not drawn),0.92,99,104,1,0,0
SMILES,NF-kB neuron act,STAT1 activator,STAT3 activator,STAT1 inh,STAT3 blocker,APP 5'UTR act
C/C(=N/NC(=O)c1ccccc1)C(=O)O,1.7,132*,103,-37,-1,1
O=C1c2ccccc2S(=O)(=O)N1CC1CC(c2ccccc2)=NO1 (stereo not drawn),2.6,132*,119,-35,-21,35
Cc1ccc([N+](=O)[O-])cc1N/C=C/C(=O)c1ccco1,1.2,111,134*,-12,-32,23
CC(O)C(O)C(O)C(O)/C=N/NC(=O)c1ccccc1 (stereo not drawn),1.1,129*,106,-32,-7,56
COC(=O)c1cc(OC)c(OC)cc1NC(=O)Nc1ccccc1OC,0.99,106,105,-6,2,-12
CN1/C(=C\C(=O)c2cccnc2)Sc2ccccc21,2.8,134*,97,-39,6,127
Cc1ccc(-c2nc(C#N)c(NCC3CCCO3)o2)cc1 (stereo not drawn),2.2,124,104,-28,-2,32
CCOC(=O)N1CCC(N2Cc3cccc(C(=O)N4CCN(C5CCCCC5)CC4)c3C2=O)CC1,0.91,104,104,-4,4,15
CCn1nc(C)c(/C=N/NC(=O)c2ccoc2C)c1C,1.2,140*,96,-43,8,110
Cc1cc(=O)oc2cc(OCC3CC(c4ccc(Cl)cc4)=NO3)ccc12 (stereo not drawn),1,103,83,-3,23,3
O=C1CC(c2ccco2)CC(O)=C1C=Nc1cc(Cl)ccc1O (stereo not drawn),3.4*,91,108,10,-3,1
CCOC(=O)c1n[nH]c2ccccc12,1.2,107,90,-10,16,10
COc1ccc(C2=NN(c3nc(-c4ccccc4)c(CC(=O)O)s3)C(c3ccco3)C2)cc1 (stereo not drawn),1.5,108,95,-9,3,-8
COc1cccc(CNc2cnc3ccccc3c2)c1O,7.6*,95,73,6,35,93
CC(C)(c1ccccc1)c1ccc(OCCn2cnc3ccccc3c2=O)cc1,1,106,94,-6,13,-14
CC(=O)Oc1ccc2c(=O)c(-c3ccccc3)coc2c1,2.5,131*,96,-34,7,69
Cc1ccc(C2=C/C(=C/c3cccs3)C(=O)O2)cc1,0.9,114,105,-16,-7,-2
CCOc1ccc2nc(NC(=O)CSC3=NCCS3)sc2c1,3.1,129*,80,-32,25,46
CCCC(=O)Nc1nn(C)c2nc3c(C)cccc3cc12,0.98,92,102,9,2,2
COc1ccccc1C(=O)Nc1ccc(N2CCN(C(C)=O)CC2)cc1,1.1,106,83,-8,25,-17
CCCNC(=O)c1noc2c1CCc1ccccc1-2,2,119,93,-21,14,28
C=C(C)COc1ccc2c(C)c(CC(=O)OC)c(=O)oc2c1C,3.1,115,103,-16,-3,59
O=C(Nc1ccc(S(=O)(=O)N2CCCCC2)cc1)c1ccc(CN2CCc3ccccc3C2)cc1,0.61,72,33,31,87*,-15
Cc1ccc(C(=O)/C=C/Nc2ccccc2C(N)=O)o1,1.4,120,96,-22,8,30
c1ccc2c(c1)nc(NC1CCCCC1)c1nncn12,0.68,113,136*,-14,-37,-8

# Bioassay records deposited in PubChem BioAssay by several laboratories.
